Assay results reported in ChEMBL document CHEMBL1142093, “In vitro activity of the oxazolidinone RWJ-416457 against linezolid-resistant and -susceptible staphylococci and enterococci” (2007).
Converted amounts (≈) assume the structure as drawn.

Tests used:
Staphylococcus aureus [1] = experiment: Antimicrobial activity against methicillin-resistant Staphylococcus aureus Ho 4536-0367 with heterozygous 23S rRNA G2576U mutation; assay type: functional
In short: (§1)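 MIC by CLSI agar dilution. Resistant clinical enterococcal and S. aureus isolates came mostly from UK patients, a few from Brazil and Austria. Laboratory mutants were selected from clinical isolate ST/02/2121, RN4220 and hypermutable RN4220ΔmutS. Selection used serial broth passage with linezolid rising arithmetically from 0.5 to 10 μg/ml, then repeated subculture on agar with 10 μg/ml linezolid.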

Staphylococcus aureus [2] = experiment: Antimicrobial activity against methicillin-resistant Staphylococcus aureus Ho 4280-0256 with heterozygous 23S rRNA G2576U mutation; assay type: functional; in short: as §1
Staphylococcus aureus [3] = experiment: Antimicrobial activity against methicillin-resistant Staphylococcus aureus Ho 4536-0368 with heterozygous 23S rRNA G2576U mutation; assay type: functional; in short: as §1
Staphylococcus aureus [4] = experiment: Antimicrobial activity against methicillin-resistant Staphylococcus aureus Ho 4280-0257 with heterozygous 23S rRNA G2576U mutation; assay type: functional; in short: as §1
Staphylococcus aureus [5] = experiment: Antimicrobial activity against methicillin-resistant Staphylococcus aureus Ho 4280-0258 with heterozygous 23S rRNA G2576U mutation; assay type: functional; in short: as §1
Staphylococcus aureus [6] = experiment: Antimicrobial activity against methicillin-resistant Staphylococcus aureus B2 with heterozygous 23S rRNA G2576U mutation; assay type: functional; in short: as §1
Staphylococcus aureus [7] = experiment: Antimicrobial activity against Staphylococcus aureus RN4220; assay type: functional; in short: as §1
Staphylococcus aureus [8] = experiment: Antimicrobial activity against Staphylococcus aureus RN4220 with 23S rRNA G2447T mutation; assay type: functional; in short: as §1
Staphylococcus aureus [9] = experiment: Antimicrobial activity against Staphylococcus aureus RN4220 with 23S rRNA G2576U mutation; assay type: functional; in short: as §1
Staphylococcus aureus [10] = experiment: Antimicrobial activity against Staphylococcus aureus RN4220 deltamutS with 23S rRNA G2576U mutation; assay type: functional; in short: as §1
Staphylococcus aureus [11] = experiment: Antimicrobial activity against Staphylococcus aureus RN4220 deltamutS revertant with 23S rRNA G2576U mutation; assay type: functional; in short: as §1
Staphylococcus aureus [12] = experiment: Antimicrobial activity against Staphylococcus aureus RN4220 deltamutS with 23S rRNA G2576U and A2503G mutation; assay type: functional; in short: as §1
Staphylococcus aureus [13] = experiment: Antimicrobial activity against Staphylococcus aureus ST/02/2121; assay type: functional; in short: as §1
Staphylococcus aureus [14] = experiment: Antimicrobial activity against Staphylococcus aureus ST/02/2121 with 23S rRNA T2504C mutation; assay type: functional; in short: as §1
Staphylococcus aureus [15] = experiment: Antimicrobial activity against Staphylococcus aureus ST/02/2121 with 23S rRNA G2447T mutation; assay type: functional; in short: as §1
Staphylococcus aureus [16] = experiment: Antimicrobial activity against Staphylococcus aureus RN4220 deltamutS; assay type: functional; in short: as §1
Enterococcus faecalis [17] = experiment: Antimicrobial activity against Enterococcus faecalis Ho 4450-0446 with heterozygous 23S rRNA G2576U mutation; assay type: functional; in short: as §1
Enterococcus faecalis [18] = experiment: Antimicrobial activity against Enterococcus faecalis 1 L2 with heterozygous 23S rRNA G2576U mutation; assay type: functional; in short: as §1
Enterococcus faecalis [19] = experiment: Antimicrobial activity against Enterococcus faecalis 25 with heterozygous 23S rRNA G2576U mutation; assay type: functional; in short: as §1
Enterococcus faecalis [20] = experiment: Antimicrobial activity against Enterococcus faecalis 37 with heterozygous 23S rRNA G2576U mutation; assay type: functional; in short: as §1
Enterococcus faecalis [21] = experiment: Antimicrobial activity against Enterococcus faecalis 45 with heterozygous 23S rRNA G2576U mutation; assay type: functional; in short: as §1
Enterococcus faecalis [22] = experiment: Antimicrobial activity against Enterococcus faecalis 9 with heterozygous 23S rRNA G2576U mutation; assay type: functional; in short: as §1
Enterococcus faecium [23] = experiment: Antimicrobial activity against Enterococcus faecium Ho 5114-0276 with heterozygous 23S rRNA G2576U mutation; assay type: functional; in short: as §1
Enterococcus faecium [24] = experiment: Antimicrobial activity against Enterococcus faecium 28 with heterozygous 23S rRNA G2576U mutation; assay type: functional; in short: as §1
Enterococcus faecium [25] = experiment: Antimicrobial activity against Enterococcus faecium 44 with heterozygous 23S rRNA G2576U mutation; assay type: functional; in short: as §1
Enterococcus faecium [26] = experiment: Antimicrobial activity against Enterococcus faecium Ho 4418-0062 with heterozygous 23S rRNA G2576U mutation; assay type: functional; in short: as §1
Enterococcus faecium [27] = experiment: Antimicrobial activity against Enterococcus faecium 18 with heterozygous 23S rRNA G2576U mutation; assay type: functional; in short: as §1
Enterococcus faecium [28] = experiment: Antimicrobial activity against Enterococcus faecium 31 with heterozygous 23S rRNA G2576U mutation; assay type: functional; in short: as §1
Enterococcus faecium [29] = experiment: Antimicrobial activity against Enterococcus faecium 16 with homozygous 23S rRNA G2576U mutation; assay type: functional; in short: as §1
Enterococcus faecium [30] = experiment: Antimicrobial activity against Enterococcus faecium 34 with homozygous 23S rRNA G2576U mutation; assay type: functional; in short: as §1
Enterococcus faecium [31] = experiment: Antimicrobial activity against Enterococcus faecium Ho 4136-0042; assay type: functional; settings: in the assay text read “H0 4136-0043” for “Ho 4136-0042”
In short: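 MIC by CLSI agar dilution against a clinical enterococcal isolate. The isolates were either linezolid-susceptible UK clinical isolates (about 100 per group) or among 23 linezolid-resistant clinical enterococci and S. aureus, mostly from UK patients, with a few from Brazil and Austria.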

Enterococcus faecium [32] = experiment: Antimicrobial activity against Enterococcus faecium 3 with heterozygous 23S rRNA G2576U mutation
Enterococcus faecium [33] = experiment: Antimicrobial activity against Enterococcus faecium 2 L1 with homozygous 23S rRNA G2576U mutation

| SMILES | MIC (Staphylococcus aureus [1]) [µg/mL] | MIC (Staphylococcus aureus [2]) [µg/mL] | MIC (Staphylococcus aureus [3]) [µg/mL] | MIC (Staphylococcus aureus [4]) [µg/mL] | MIC (Staphylococcus aureus [5]) [µg/mL] | MIC (Staphylococcus aureus [6]) [µg/mL] | MIC (Staphylococcus aureus [8]) [µg/mL] | MIC (Staphylococcus aureus [9]) [µg/mL] | MIC (Staphylococcus aureus [10]) [µg/mL] | MIC (Staphylococcus aureus [11]) [µg/mL] | MIC (Staphylococcus aureus [12]) [µg/mL] | MIC (Staphylococcus aureus [14]) [µg/mL] | MIC (Staphylococcus aureus [15]) [µg/mL] | MIC (Enterococcus faecalis [18]) [µg/mL] | MIC (Enterococcus faecalis [19]) [µg/mL] | MIC (Enterococcus faecalis [20]) [µg/mL] | MIC (Enterococcus faecalis [21]) [µg/mL] | MIC (Enterococcus faecalis [22]) [µg/mL] | MIC (Enterococcus faecium [23]) [µg/mL] | MIC (Enterococcus faecium [24]) [µg/mL] | other results |
| --- | --- | --- | --- | --- | --- | --- | --- | --- | --- | --- | --- | --- | --- | --- | --- | --- | --- | --- | --- | --- | --- |
| CC(=O)NC[C@H]1CN(c2ccc(N3Cc4cn(C)nc4C3)c(F)c2)C(=O)O1 | 2 (≈ 5.36 µM) | 4 (≈ 10.7 µM) | 8 (≈ 21.4 µM) | 8 (≈ 21.4 µM) | 8 (≈ 21.4 µM) | 8 (≈ 21.4 µM) | 8 (≈ 21.4 µM) | 4 (≈ 10.7 µM) | 8 (≈ 21.4 µM) | 8 (≈ 21.4 µM) | 8 (≈ 21.4 µM) | 8 (≈ 21.4 µM) | 4 (≈ 10.7 µM) | 16 (≈ 42.9 µM) | 16 (≈ 42.9 µM) | 8 (≈ 21.4 µM) | 8 (≈ 21.4 µM) | 16 (≈ 42.9 µM) | 2 (≈ 5.36 µM) | 8 (≈ 21.4 µM) | MIC (Staphylococcus aureus [7]): 0.5 µg/mL (≈ 1.34 µM); MIC (Staphylococcus aureus [13]): 1 µg/mL (≈ 2.68 µM); MIC (Staphylococcus aureus [16]): 0.5 µg/mL (≈ 1.34 µM); MIC (Enterococcus faecalis [17]): 2 µg/mL (≈ 5.36 µM); MIC (Enterococcus faecium [25]): 4 µg/mL (≈ 10.7 µM); MIC (Enterococcus faecium [26]): 16 µg/mL (≈ 42.9 µM); MIC (Enterococcus faecium [27]): 8 µg/mL (≈ 21.4 µM); MIC (Enterococcus faecium [28]): 8 µg/mL (≈ 21.4 µM); MIC (Enterococcus faecium [29]): 16 µg/mL (≈ 42.9 µM); MIC (Enterococcus faecium [30]): 32 µg/mL (≈ 85.7 µM); MIC (Enterococcus faecium [31]): 16 µg/mL (≈ 42.9 µM); MIC (Enterococcus faecium [32]): 16 µg/mL (≈ 42.9 µM); MIC (Enterococcus faecium [33]): 32 µg/mL (≈ 85.7 µM) |
| CC(=O)NC[C@H]1CN(c2ccc(N3CCOCC3)c(F)c2)C(=O)O1 [LINEZOLID] | 8 (≈ 23.7 µM) | 16 (≈ 47.4 µM) | 32 (≈ 94.9 µM) | 32 (≈ 94.9 µM) | 32 (≈ 94.9 µM) | 32 (≈ 94.9 µM) | 16 (≈ 47.4 µM) | 16 (≈ 47.4 µM) | 16 (≈ 47.4 µM) | 16 (≈ 47.4 µM) | 32 (≈ 94.9 µM) | 16 (≈ 47.4 µM) | 16 (≈ 47.4 µM) | 32 (≈ 94.9 µM) | 32 (≈ 94.9 µM) | 32 (≈ 94.9 µM) | 32 (≈ 94.9 µM) | 64 (≈ 190 µM) | 8 (≈ 23.7 µM) | 16 (≈ 47.4 µM) | MIC (Enterococcus faecium [25]): 16 µg/mL (≈ 47.4 µM); MIC (Enterococcus faecium [26]): 32 µg/mL (≈ 94.9 µM); MIC (Enterococcus faecium [27]): 32 µg/mL (≈ 94.9 µM); MIC (Enterococcus faecium [28]): 32 µg/mL (≈ 94.9 µM); MIC (Enterococcus faecium [29]): 64 µg/mL (≈ 190 µM); MIC (Enterococcus faecium [30]): 64 µg/mL (≈ 190 µM); MIC (Enterococcus faecium [31]): 64 µg/mL (≈ 190 µM); MIC (Enterococcus faecium [32]): 64 µg/mL (≈ 190 µM); MIC (Enterococcus faecium [33]): 64 µg/mL (≈ 190 µM) |
